Measured values published in ChEMBL document CHEMBL1944504, “Toward the definition of stereochemical requirements for MT2-selective antagonists and partial agonists by studying 4-phenyl-2-propionamidotetralin derivatives” (J Med Chem, 2011).

Columns and labels:
[1] = Antagonist activity at human MT1 receptor expressed in […] NIH3T3 cells after 30 mins by [35S]GTPgammaS binding assay relative to melatonin; type: functional
[2] = Antagonist activity at human MT2 receptor expressed in […] NIH3T3 cells after 30 mins by [35S]GTPgammaS binding assay relative to melatonin; type: functional
[3] = Displacement of 2-[125I]iodomelatonin from human MT2 receptor expressed in […] NIH3T3 cells after 90 mins; type: cell-based
Summary of the method: (§1)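 Competition binding on membranes from NIH3T3 cells expressing the cloned human receptor (5−10 μg protein per tube). Incubation with 100 pM 2-[¹²⁵I]iodomelatonin for 90 min at 37 °C in 50 mM Tris-HCl, pH 7.4. Melatonin was tested at 10⁻¹⁰−10⁻⁶ M; nonspecific binding was defined with 10 μM melatonin. IC₅₀ came from nonlinear fitting and was converted to pKi by Cheng−Prusoff; values are means of ≥3 independent duplicate determinations.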

[4] = Displacement of 2-[125I]iodomelatonin from human MT1 receptor expressed in […] NIH3T3 cells after 90 mins; type: cell-based; summary of the method: as §1
[5] = Partial agonist activity at human MT2 receptor expressed in […] NIH3T3 cells after 30 mins by [35S]GTPgammaS binding assay relative to melatonin; type: functional
[6] = Partial agonist activity at human MT1 receptor expressed in […] NIH3T3 cells after 30 mins by [35S]GTPgammaS binding assay relative to melatonin; type: functional

| Structure (SMILES) | Intrinsic activity [1] | Intrinsic activity [2] | pKi [3] | pKi [4] | Intrinsic activity [5] | Intrinsic activity [6] |
| --- | --- | --- | --- | --- | --- | --- |
| CCC(=O)N[C@@H]1Cc2ccccc2[C@@H](c2ccccc2)C1 | -0.23 | -0.14 | 6.1 | 5.67 | – | – |
| CCC(=O)N[C@@H]1Cc2ccccc2[C@H](c2ccccc2)C1 | 0.15 | – | 9.26 | 7.02 | 0.45 | – |
| CCC(=O)N[C@H]1Cc2ccccc2[C@H](c2ccccc2)C1 | – | – | 8.02 | 6.89 | 0.48 | 0.33 |
| CCC(=O)N[C@H]1Cc2ccccc2[C@@H](c2ccccc2)C1 | 0.06 | 0.11 | 7.01 | 6.59 | – | – |
| CCC(=O)N[C@@H]1Cc2c(OC)cccc2[C@H](c2ccccc2)C1 (racemic) | 0.2 | – | 10.22 | 7.83 | 0.44 | – |
| CCC(=O)N[C@H]1Cc2c(OC)cccc2[C@H](c2ccccc2)C1 (racemic) | 0.02 | 0.21 | 9.71 | 7.04 | – | – |
| CCC(=O)N[C@@H]1Cc2c(Br)cccc2[C@H](c2ccccc2)C1 (racemic) | – | – | 10.85 | 7.99 | 0.65 | 0.49 |
| CCC(=O)N[C@@H]1Cc2ccccc2[C@H](c2ccccc2)C1 (racemic) | 0.23 | – | 9.16 | 7.12 | 0.46 | – |
| CCC(=O)N[C@H]1Cc2ccccc2[C@H](c2ccccc2)C1 (racemic) | – | – | 8.06 | 6.65 | 0.4 | 0.41 |
| CCC(=O)NC1=Cc2ccccc2C(c2ccccc2)C1 (racemic) | 0.14 | – | 7.43 | 7.3 | 0.59 | – |
| CCC(=O)NC1=Cc2c(OC)cccc2C(c2ccccc2)C1 (racemic) | – | – | 7.11 | 6.74 | 0.49 | 0.32 |
| CCC(=O)NCC1=Cc2ccccc2C(c2ccccc2)C1 (racemic) | 0.01 | 0.02 | 8.46 | 7.69 | – | – |
